From ChEMBL document CHEMBL1130418, “Synthesis and evaluation of 6-(dibromomethyl)-5-nitropyrimidines as potential antitumor agents” (J Med Chem, 1997)

Tests used:
Mus musculus [1] = organism: Mus musculus; test: Concentration required to decrease the growth rate to 50% of control; format: functional, organism-based
Summary of the method: (§1)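 Antiproliferative assay in L1210 murine leukemia or H.Ep.2 human epidermoid carcinoma cells. Cells were counted over time with compound present. Growth rate is the slope of log cell number versus time as a percentage of the control slope. IC50 is the concentration that lowers the growth rate to 50% of control. Values are usually the mean of two concentration–response determinations.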

Mus musculus [2] = organism: Mus musculus; test: The initial growth rate of cells in the presence at the screen concentration 100 mM in leukemic cells (L1210) of mice; format: functional
Mus musculus [3] = organism: Mus musculus; test: The concentration required to decrease the estimate of the minimum fraction of leukemic cells of mice that survived treatment to 50% (L1210); no evidence of survivin cell
Mus musculus [4] = organism: Mus musculus; test: The initial growth rate of cells in the presence at the screen concentration 10 mM in leukemic cells (L1210) of mice; format: functional
Mus musculus [5] = organism: Mus musculus; test: The concentration required to decrease the estimate of the minimum fraction of leukemic cells (L1210) of mice that survived treatment to 50%; format: functional, organism-based
Summary of the method: (§2)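 Surviving-fraction estimate in L1210 suspension cultures (Fischer's medium) counted daily over 3 days across compound concentrations. The exponential part of each growth curve was extrapolated back to zero time, and the intercept was expressed as a percentage of the initial cell number. The value is the concentration that lowers this minimum surviving fraction to 50%.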

HEp-2 [6] = test: The initial growth rate of cells in the presence at the screen concentration 100 mM in human epidermoid carcinoma cells (H.Ep.2); format: functional
Summary of the method: (§3)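 H.Ep.2 monolayers were seeded at 2×10^4 cells per flask and switched after 1 day to medium containing compound at the single screen concentration. Duplicate flasks were counted on days 1, 2 and 4. The initial slope of log cell number versus time is given as a percentage of the untreated control slope.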

Mus musculus [7] = organism: Mus musculus; test: Concentration required to decrease the growth rate to 50% of control; cell proliferation was not slowed at the screen concentration 100 mM; format: functional, organism-based; summary of the method: as §1
Mus musculus [8] = organism: Mus musculus; test: The concentration required to decrease the estimate of the minimum fraction of leukemic cells (L1210) of mice that survived treatment to 50%; cell proliferation was not slowed at the screen concentration 100 mM; format: functional; summary of the method: as §2
HEp-2 [9] = test: Concentration required to decrease the growth rate to 50% of control on H.Ep.2 cells; cell proliferation was not slowed at the screen concentration 100 mM; format: functional, cell-based, Homo sapiens
HEp-2 [10] = test: The concentration required to decrease the estimate of the minimum fraction of human epidermoid carcinoma cells that survived treatment to 50% (H.Ep.2); cell proliferation was not slowed at the screen concentration 100 mM; format: functional, cell-based
Summary of the method: (§4)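 Surviving fraction in H.Ep.2 monolayers exposed to compound from day 1 after seeding, with duplicate flasks counted on days 1, 2 and 4. The exponential growth curve was back-extrapolated to zero time, and the intercept was expressed as a percentage of initial cells. The value is the concentration that lowers this minimum surviving fraction to 50%.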

Mus musculus [11] = organism: Mus musculus; test: Concentration required to decrease the growth rate to 50% of control; cell proliferation was not slowed down at screen concentration 10 mM; format: functional, organism-based; summary of the method: as §1
Mus musculus [12] = organism: Mus musculus; test: The concentration required to decrease the estimate of the minimum fraction of leukemic cells (L1210) of mice that survived treatment to 50%. * indicates cell proliferation was not slowed down at screen concentration 10 mM; format: functional; summary of the method: as §2
Mus musculus [13] = organism: Mus musculus; test: The concentration required to decrease the estimate of the minimum fraction of leukemic cells (L1210) of mice that survived treatment to 50%; no evidence of surviving cell; format: functional, organism-based; summary of the method: as §2
Mus musculus [14] = test: Percent treated to untreated control was measured on Leukemia-bearing mice at the dose of 25 mg/kg; format: functional
HEp-2 [15] = test: The concentration required to decrease the estimate of the minimum fraction of human epidermoid carcinoma cells that survived treatment to 50% (H.Ep.2); format: functional, cell-based; summary of the method: as §4
HEp-2 [16] = test: Concentration required to decrease the growth rate to 50% of control on H.Ep.2 cells.; format: functional, cell-based; details: Homo sapiens
Mus musculus [17] = test: Percent treated to untreated control was measured on Leukemia-bearing mice at the dose of 6.25 mg/kg; format: functional
Summary of the method: (§5)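 Mice were inoculated with P388 leukemia cells, and compound was injected once daily on days 1–5 after inoculation at doses of 200 down to 6.25 mg/kg/injection. T/C% is the life span of treated mice divided by that of untreated tumor-bearing control mice, ×100.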

Mus musculus [18] = test: Percent treated to untreated control was measured on Leukemia-bearing mice at the dose of 12.5 mg/kg; format: functional; summary of the method: as §5
Mus musculus [19] = organism: Mus musculus; test: The concentration required to decrease the estimate of the minimum fraction of leukemic cells of mice that survived treatment to 50%; no evidence of surviving cell; format: functional, organism-based
Summary of the method: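 Minimum surviving fraction was estimated by back-extrapolating the exponential portion of treated-cell growth curves to zero time, as a percentage of the initial cell number. The value is the concentration that lowers this to 50%.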

Mus musculus [20] = organism: Mus musculus; test: Concentration required to decrease the growth rate to 50% of control; cell proliferation was not slowed down at screen concentration 100 mM; format: functional, organism-based; summary of the method: as §1
Mus musculus [21] = organism: Mus musculus; test: The concentration required to decrease the estimate of the minimum fraction of leukemic cells (L1210) of mice that survived treatment to 50%; cell proliferation was not slowed down at screen concentration 100 mM; format: functional; summary of the method: as §2
HEp-2 [22] = test: The concentration required to decrease the estimate of the minimum fraction of human epidermoid carcinoma cells that survived treatment to 50% (H.Ep.2); cell proliferation was not slowed down at screen concentration 100 mM; format: functional, cell-based; summary of the method: as §4
Mus musculus [23] = test: Percent treated to untreated control was measured on Leukemia-bearing mice at the dose of 100 mg/kg; format: functional; summary of the method: as §5
Mus musculus [24] = test: Percent treated to untreated control was measured on Leukemia-bearing mice at the dose of 50 mg/kg; format: functional; summary of the method: as §5
Mus musculus [25] = organism: Mus musculus; test: The concentration required to decrease the estimate of the minimum fraction of leukemic cells (L1210) of mice that survived treatment to 50%. * indicates cell proliferation was not slowed down at screen concentration 100 mM; format: functional, organism-based; summary of the method: as §2
HEp-2 [26] = test: The initial growth rate of cells in the presence at the screen concentration 10 mM in human epidermoid carcinoma cells (H.Ep.2); format: functional; summary of the method: as §3
Mus musculus [27] = organism: Mus musculus; test: Concentration required to decrease the growth rate to 50% of control.; cell proliferation was not slowed down at screen concentration 10 mM; format: functional, organism-based; summary of the method: as §1

Row | Structure (SMILES) | IC50 (Mus musculus [1]) | Control (Mus musculus [2]) | IC50 (Mus musculus [5]) | Control (HEp-2 [6]) | also measured
1 | CCOc1nc(C(Br)Br)c([N+](=O)[O-])c(N2CCOCC2)n1 | 3.6 µM | 13% | – | – | IC50 (Mus musculus [3]): Not Active
2 | CCCOc1nc(C(Br)Br)c([N+](=O)[O-])c(N2CCOCC2)n1 | 2.3 µM | – | 6.1 µM | – | Control (Mus musculus [4]): 13%
3 | CNc1nc(OC)nc(C(Br)Br)c1[N+](=O)[O-] | 2.3 µM | 0% | 2 µM | 0% | –
4 | COc1nc(CBr)c([N+](=O)[O-])c(OC)n1 | 8 µM | 0% | 25 µM | 0% | –
5 | COc1nc(C)c([N+](=O)[O-])c(OC)n1 | – | 104% | – | 90% | IC50 (Mus musculus [7]): Cell proliferation not slowed; IC50 (Mus musculus [8]): Cell proliferation not slowed; IC50 (HEp-2 [9]): Cell proliferation not slowed; IC50 (HEp-2 [10]): Cell proliferation not slowed
6 | COc1nc(C=P(c2ccccc2)(c2ccccc2)c2ccccc2)c([N+](=O)[O-])c(OC)n1 | – | – | – | – | Control (Mus musculus [4]): 93%; IC50 (Mus musculus [11]): Cell proliferation not slowed; IC50 (Mus musculus [12]): Cell proliferation not slowed
7 | COc1nc(N)c([N+](=O)[O-])c(C(Br)Br)n1 | 2 µM | 0% | – | 0% | IC50 (Mus musculus [13]): Not Active; T/C (Mus musculus [14]): 91%; IC50 (HEp-2 [15]): 3.3 µM; IC50 (HEp-2 [16]): 1.6 µM; T/C (Mus musculus [17]): 104%; T/C (Mus musculus [18]): 100%
8 | COc1nc(OC)c([N+](=O)[O-])c(C(Br)Br)n1 | 1.9 µM | 0% | – | 0% | IC50 (Mus musculus [19]): Not Active; IC50 (HEp-2 [15]): 2.7 µM; IC50 (HEp-2 [16]): 2.5 µM
9 | COc1nc(CO)c([N+](=O)[O-])c(N2CCOCC2)n1 | – | 100% | – | 100% | IC50 (Mus musculus [20]): Cell proliferation not slowed; IC50 (HEp-2 [9]): Cell proliferation not slowed; IC50 (Mus musculus [21]): Cell proliferation not slowed; IC50 (HEp-2 [22]): Cell proliferation not slowed
10 | CCN(CC)c1nc(OC)nc(C(Br)Br)c1[N+](=O)[O-] | 5.8 µM | 0% | 5.6 µM | 0% | –
11 | COc1nc(C(Br)Br)c([N+](=O)[O-])c(N2CCOCC2)n1 | 0.32 µM | 0% | 0.56 µM | 0% | T/C (Mus musculus [14]): 109%; T/C (Mus musculus [23]): 87%; IC50 (HEp-2 [15]): 2.8 µM; T/C (Mus musculus [24]): 101%; IC50 (HEp-2 [16]): 1.6 µM
12 | Cc1nc(Cl)nc(Cl)c1[N+](=O)[O-] | – | 104% | – | – | IC50 (Mus musculus [20]): Cell proliferation not slowed; IC50 (Mus musculus [25]): Cell proliferation not slowed
13 | COc1nc(C(Br)Br)c([N+](=O)[O-])c(N2CCCCC2)n1 | 0.54 µM | – | 1.8 µM | – | Control (Mus musculus [4]): 0%; Control (HEp-2 [26]): 36%
14 | COc1nc(/C=C\N(C)C)c([N+](=O)[O-])c(OC)n1 | – | – | – | – | Control (Mus musculus [4]): 87%; IC50 (Mus musculus [27]): Cell proliferation not slowed; IC50 (Mus musculus [12]): Cell proliferation not slowed
15 | COc1nc(C=O)c([N+](=O)[O-])c(N(C)C)n1 | 5.9 µM | 0% | 12 µM | – | –
16 | COc1nc(C(Br)Br)c([N+](=O)[O-])c(N2CCCC2)n1 | 0.9 µM | – | 1 µM | – | Control (Mus musculus [4]): 0%
17 | CCOc1nc(OCC)c([N+](=O)[O-])c(C(Br)Br)n1 | 7.2 µM | 0% | – | – | IC50 (Mus musculus [19]): Not Active
